According to ChEMBL document CHEMBL1687708, “Efficacy of oritavancin in a murine model of Bacillus anthracis spore inhalation anthrax” (Antimicrob Agents Chemother, 2008):
Values after ≈ are worked out from the molar mass of the structure shown.

Legend:
[1] = system: Bacillus anthracis; assay: Antimicrobial activity against Bacillus anthracis infected mouse spore inhalation anthrax model assessed as bacterial load per gram of lung tissue at 30 mg/kg, ip every 12 hrs for 14 days treated 24 hrs postinfection; format: functional; settings: route intraperitoneal
[2] = system: Bacillus anthracis; assay: Antimicrobial activity against Bacillus anthracis infected mouse spore inhalation anthrax model assessed as bacterial load per gram of lung tissue at 30 mg/kg, ip every 12 hrs for 14 days treated 36 hrs postinfection; format: functional; settings: route intraperitoneal
[3] = system: Bacillus anthracis; assay: Antimicrobial activity against Bacillus anthracis infected mouse spore inhalation anthrax model assessed as bacterial load per gram of lung tissue at 30 mg/kg, ip every 12 hrs for 14 days treated 48 hrs postinfection; format: functional; settings: route intraperitoneal
[4] = system: Bacillus cereus; assay: Antimicrobial activity against Bacillus cereus ATCC 4342 by broth microdilution method; format: functional
How it was run: (§1)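 B. cereus ATCC 4342 went through stepwise selection for 20 cycles in cation-adjusted Mueller-Hinton broth with doubling drug dilutions. Each cycle was seeded from the previous day's 0.5× MIC wells, in two independent rounds per drug. Selectants showing a fourfold or greater MIC rise were passaged 5 days without drug. Their MICs were then read alongside the parent strain. Oritavancin assays carried 0.002% polysorbate 80 throughout.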

[5] = system: Bacillus cereus; assay: Antimicrobial activity against Bacillus cereus ATCC 4342 selected after 20 daily cycles of drug selection followed by 5 days of nonselective growth by broth microdilution method; format: functional; settings: ATCC 4342, 120 h; how it was run: as §1
[6] = system: Bacillus cereus; assay: Ratio of MIC for Bacillus cereus ATCC 4342 selected after 20 daily cycles of drug selection followed by 5 days of nonselective growth to MIC for Bacillus cereus ATCC 4342; format: functional; how it was run: as §1
[7] = system: Bacillus anthracis; assay: animal or person; settings: in Mus musculus, ip
[8] = system: Bacillus anthracis; assay: animal or person; settings: in Mus musculus, ip; remark: listed apart in the source
[9] = system: Bacillus anthracis; assay: animal or person; settings: in Mus musculus, ip; remark: listed apart in the source
[10] = system: Bacillus anthracis; assay: animal or person; settings: in Mus musculus, iv
[11] = system: Bacillus anthracis; assay: animal or person; settings: in Mus musculus, ip; remark: listed apart in the source
[12] = system: Bacillus anthracis; assay: Antimicrobial activity against Bacillus anthracis by broth microdilution method in presence of polysorbate-80; format: functional
[13] = system: Bacillus anthracis; assay: Ratio of MIC90 for Bacillus anthracis in presence of polysorbate-80 to MIC90 for Bacillus anthracis; format: functional
[14] = system: Bacillus anthracis; assay: Antimicrobial activity against Bacillus anthracis Ames by broth microdilution method in presence of polysorbate-80; format: functional
[15] = system: Bacillus anthracis; assay: Antimicrobial activity against Bacillus anthracis infected mouse spore inhalation anthrax model; format: functional; settings: inhaled or nasal
[16] = system: Bacillus anthracis; assay: Antimicrobial activity against Bacillus anthracis infected mouse spore inhalation anthrax model assessed as survival rate at 30 mg/kg, ip every 48 hrs for 14 days treated 24 hrs postinfection; format: functional; settings: route intraperitoneal
[17] = system: Bacillus anthracis; assay: Antimicrobial activity against Bacillus anthracis infected mouse spore inhalation anthrax model assessed as survival rate at 10 mg/kg, ip every 48 hrs for 14 days treated 24 hrs postinfection; format: functional; settings: route intraperitoneal
[18] = system: Bacillus anthracis; assay: Antimicrobial activity against Bacillus anthracis infected mouse spore inhalation anthrax model assessed as survival rate at 3 mg/kg, ip every 48 hrs for 14 days treated 24 hrs postinfection; format: functional; settings: route intraperitoneal
[19] = system: Bacillus anthracis; assay: Antimicrobial activity against Bacillus anthracis infected mouse spore inhalation anthrax model assessed as survival rate at 1 mg/kg, ip every 48 hrs for 14 days treated 24 hrs postinfection; format: functional; settings: route intraperitoneal
[20] = system: Bacillus anthracis; assay: Antimicrobial activity against Bacillus anthracis infected mouse spore inhalation anthrax model assessed as survival rate at 0.3 mg/kg, ip every 48 hrs for 14 days treated 24 hrs postinfection; format: functional; settings: route intraperitoneal
[21] = system: Bacillus anthracis; assay: Antimicrobial activity against Bacillus anthracis infected mouse spore inhalation anthrax model assessed as survival rate at 0.1 mg/kg, ip every 48 hrs for 14 days treated 24 hrs postinfection; format: functional; settings: route intraperitoneal
[22] = system: Bacillus anthracis; assay: Antimicrobial activity against Bacillus anthracis infected mouse spore inhalation anthrax model assessed as survival rate at 50 mg/kg, iv administered as single dose treated 24 hrs postinfection; format: functional
[23] = system: Bacillus anthracis; assay: Antimicrobial activity against Bacillus anthracis infected mouse spore inhalation anthrax model assessed as survival rate at 15 mg/kg, iv administered as single dose treated 24 hrs postinfection; format: functional
[24] = system: Bacillus anthracis; assay: Antimicrobial activity against Bacillus anthracis infected mouse spore inhalation anthrax model assessed as survival rate at 5 mg/kg, iv administered as single dose treated 24 hrs postinfection; format: functional
[25] = system: Bacillus anthracis; assay: Antimicrobial activity against Bacillus anthracis infected mouse spore inhalation anthrax model assessed as survival rate at 10 mg/kg, ip every 48 hrs for 14 days treated 36 hrs postinfection; format: functional; settings: route intraperitoneal
[26] = system: Bacillus anthracis; assay: Antimicrobial activity against Bacillus anthracis infected mouse spore inhalation anthrax model assessed as survival rate at 10 mg/kg, ip every 48 hrs for 14 days treated 48 hrs postinfection; format: functional; settings: route intraperitoneal
[27] = system: Bacillus anthracis; assay: Antimicrobial activity against Bacillus anthracis infected mouse spore inhalation anthrax model assessed as survival rate at 50 mg/kg, iv administered as single dose treated 42 hrs postinfection; format: functional
[28] = system: Bacillus anthracis; assay: Antimicrobial activity against Bacillus anthracis infected mouse spore inhalation anthrax model assessed as survival rate at 50 mg/kg, iv administered as single dose treated 24 hrs before infection measured on 33 days postinfection; format: functional
[29] = system: Bacillus anthracis; assay: Antimicrobial activity against Bacillus anthracis infected mouse spore inhalation anthrax model assessed as survival rate at 50 mg/kg, iv administered as single dose treated 7 days before infection measured on 33 days postinfection; format: functional
[30] = system: Bacillus anthracis; assay: Antimicrobial activity against Bacillus anthracis infected mouse spore inhalation anthrax model assessed as survival rate at 50 mg/kg, iv administered as single dose treated 14 days before infection measured on 22 days postinfection; format: functional
[31] = system: Bacillus anthracis; assay: Antimicrobial activity against Bacillus anthracis infected mouse spore inhalation anthrax model assessed as survival rate at 50 mg/kg, iv administered as single dose treated 28 days before infection measured on 22 days postinfection; format: functional
[32] = system: Bacillus anthracis; assay: Antimicrobial activity against Bacillus anthracis infected mouse spore inhalation anthrax model assessed as bacterial load per gram of lung tissue at 30 mg/kg, ip every 48 hrs for 14 days treated 24 hrs postinfection; format: functional; settings: route intraperitoneal
[33] = system: Bacillus anthracis; assay: Antimicrobial activity against Bacillus anthracis infected mouse spore inhalation anthrax model assessed as bacterial load per gram of lung tissue at 10 mg/kg, ip every 48 hrs for 14 days treated 24 hrs postinfection; format: functional; settings: route intraperitoneal
[34] = system: Bacillus anthracis; assay: Antimicrobial activity against Bacillus anthracis infected mouse spore inhalation anthrax model assessed as bacterial load per gram of lung tissue at 3 mg/kg, ip every 48 hrs for 14 days treated 24 hrs postinfection; format: functional; settings: route intraperitoneal
[35] = system: Bacillus anthracis; assay: Antimicrobial activity against Bacillus anthracis infected mouse spore inhalation anthrax model assessed as bacterial load per gram of lung tissue at 1 mg/kg, ip every 48 hrs for 14 days treated 24 hrs postinfection; format: functional; settings: route intraperitoneal
[36] = system: Bacillus anthracis; assay: Antimicrobial activity against Bacillus anthracis infected mouse spore inhalation anthrax model assessed as bacterial load per gram of lung tissue at 0.3 mg/kg, ip every 48 hrs for 14 days treated 24 hrs postinfection; format: functional; settings: route intraperitoneal
[37] = system: Bacillus anthracis; assay: Antimicrobial activity against Bacillus anthracis infected mouse spore inhalation anthrax model assessed as bacterial load per gram of lung tissue at 50 mg/kg, iv administered as single dose treated 24 hrs postinfection; format: functional
[38] = system: Bacillus anthracis; assay: Antimicrobial activity against Bacillus anthracis infected mouse spore inhalation anthrax model assessed as bacterial load per gram of lung tissue at 15 mg/kg, iv administered as single dose treated 24 hrs postinfection; format: functional
[39] = system: Bacillus anthracis; assay: Antimicrobial activity against Bacillus anthracis infected mouse spore inhalation anthrax model assessed as bacterial load per gram of lung tissue at 5 mg/kg, iv administered as single dose treated 24 hrs postinfection; format: functional
[40] = system: Bacillus anthracis; assay: Antimicrobial activity against Bacillus anthracis infected mouse spore inhalation anthrax model assessed as bacterial load per gram of lung tissue at 10 mg/kg, ip every 48 hrs for 14 days treated 36 hrs postinfection; format: functional; settings: route intraperitoneal
[41] = system: Bacillus anthracis; assay: Antimicrobial activity against Bacillus anthracis infected mouse spore inhalation anthrax model assessed as bacterial load per gram of lung tissue at 10 mg/kg, ip every 48 hrs for 14 days treated 48 hrs postinfection; format: functional; settings: route intraperitoneal
[42] = system: Bacillus anthracis; assay: Antimicrobial activity against Bacillus anthracis infected mouse spore inhalation anthrax model assessed as bacterial load per gram of lung tissue at 50 mg/kg, iv administered as single dose treated 42 hrs postinfection; format: functional
[43] = system: Bacillus anthracis; assay: Antimicrobial activity against Bacillus anthracis infected mouse spore inhalation anthrax model assessed as bacterial load per gram of lung tissue at 50 mg/kg, iv administered as single dose treated 24 hrs before infection; format: functional
[44] = system: Bacillus anthracis; assay: Antimicrobial activity against Bacillus anthracis infected mouse spore inhalation anthrax model assessed as bacterial load per gram of lung tissue at 50 mg/kg, iv administered as single dose treated 7 days before infection; format: functional
[45] = system: Bacillus anthracis; assay: Antimicrobial activity against Bacillus anthracis infected mouse spore inhalation anthrax model assessed as bacterial load per gram of lung tissue at 50 mg/kg, iv administered as single dose treated 14 days before infection; format: functional
[46] = system: Bacillus anthracis; assay: Antimicrobial activity against Bacillus anthracis infected mouse spore inhalation anthrax model assessed as bacterial load per gram of lung tissue at 50 mg/kg, iv administered as single dose treated 28 days before infection; format: functional
[47] = system: Mus musculus; assay: Free peak concentration in Bacillus anthracis infected mouse spore inhalation anthrax model at 32 mg/kg, iv administered as single dose; format: ADME, organism-based; set-up: dose 32 mg/kg, route intravenous; settings: in vivo
[48] = system: Mus musculus; assay: fAUC (0.25 to 72 hrs) in Bacillus anthracis infected mouse spore inhalation anthrax model at 32 mg/kg, iv administered as single dose; format: ADME, organism-based; set-up: dose 32 mg/kg, route intravenous; settings: in vivo
[49] = system: Mus musculus; assay: Free peak concentration in Bacillus anthracis infected mouse spore inhalation anthrax model at 32 mg/kg, ip administered as single dose; format: ADME, organism-based; set-up: dose 32 mg/kg, route intraperitoneal; settings: in vivo
[50] = system: Mus musculus; assay: fAUC (0.25 to 72 hrs) in Bacillus anthracis infected mouse spore inhalation anthrax model at 32 mg/kg, ip administered as single dose; format: ADME, organism-based; set-up: dose 32 mg/kg, route intraperitoneal; settings: in vivo
[51] = system: Bacillus anthracis; assay: Antimicrobial activity against Bacillus anthracis infected mouse spore inhalation anthrax model assessed as survival rate at 0.1 mg/kg, ip every 48 hrs for 14 days treated 24 hrs postinfection measured on day 3; format: functional; settings: route intraperitoneal
[52] = species: Mus musculus; settings: in vivo, ip, 1.2 mg/kg

O=C(O)c1cn(C2CC2)c2cc(N3CCNCC3)c(F)cc2c1=O [CIPROFLOXACIN]
log10cfu [1]: 1090 | log10cfu [2]: 2880 | log10cfu [3]: 3080 | MIC [4]: 0.12 µg/mL (≈ 0.362 µM) | MIC [5]: 0.5 µg/mL (≈ 1.51 µM) | Ratio [6]: 4 | survival at 30 mg/kg [7]: 90% | survival at 30 mg/kg [8]: 70% | survival at 30 mg/kg [9]: 80% | survival at 30 mg/kg [10]: 0% | survival at 30 mg/kg [11]: 0%

CN[C@H](CC(C)C)C(=O)N[C@H]1C(=O)N[C@@H](CC(N)=O)C(=O)N[C@H]2C(=O)N[C@H]3C(=O)N[C@H](C(=O)N[C@H](C(=O)O)c4cc(O)cc(O)c4-c4cc3ccc4O)[C@H](O[C@H]3C[C@](C)(N)[C@@H](O)[C@H](C)O3)c3ccc(c(Cl)c3)Oc3cc2cc(c3O[C@@H]2O[C@H](CO)[C@@H](O)[C@H](O)[C@H]2O[C@H]2C[C@](C)(NCc3ccc(-c4ccc(Cl)cc4)cc3)[C@@H](O)[C@H](C)O2)Oc2ccc(cc2Cl)[C@H]1O [ORITAVANCIN]
MIC90 [12]: 0.12 µg/mL | Ratio [13]: 16 | MIC [14]: 0.015 µg/mL | ED50 [15]: 1.2 mg/kg | survival at 30 mg/kg [16]: 100% | survival at 10 mg/kg [17]: 100% | survival at 3 mg/kg [18]: 100% | survival at 1 mg/kg [19]: 50% | survival at 0.3 mg/kg [20]: 30% | survival at 0.1 mg/kg [21]: 0% | survival at 50 mg/kg [22]: 100% | survival at 15 mg/kg [23]: 70% | survival at 5 mg/kg [24]: 40% | survival at 10 mg/kg [25]: 90% | survival at 10 mg/kg [26]: 50% | survival at 50 mg/kg [27]: 55% | survival at 50 mg/kg [28]: 100% | survival at 50 mg/kg [29]: 90% | survival at 50 mg/kg [30]: 100% | survival at 50 mg/kg [31]: 20% | log10cfu [32]: 18200 | log10cfu [33]: 35000 | log10cfu [34]: 36800 | log10cfu [35]: 29500 | log10cfu [36]: 28000 | log10cfu [37]: 36100 | log10cfu [38]: 20300 | log10cfu [39]: 35000 | log10cfu [40]: 2520 | log10cfu [41]: 1680 | log10cfu [42]: 740 | log10cfu [43]: 1980 | log10cfu [44]: 63000 | log10cfu [45]: 65000 | log10cfu [46]: 51000 | Cmax_unbound [47]: 17000 ng/mL | fAUC [48]: 61000 ng·h/mL | Cmax_unbound [49]: 6100 ng/mL | fAUC [50]: 54000 ng·h/mL | MIC [4]: 0.004 µg/mL (≈ 0.00223 µM) | MIC [5]: 0.008 µg/mL (≈ 0.00446 µM) | Ratio [6]: 1 | Activity [51]: 100% | fAUC [52]: 1900 ng·h/mL
